Reference: ChEMBL document CHEMBL3875204, “Structure-guided development of covalent TAK1 inhibitors” (Bioorg Med Chem, 2017)
Activity calls are given as the source filed them. The rule behind the calls is not given here.

Tests used:
[1] = Half life in mouse liver microsomes by LC-MS/MS analysis; type: ADME
[2] = target: Dual specificity mitogen-activated protein kinase kinase 1 (Homo sapiens, UniProt Q02750); assay: Inhibition of full length recombinant human His-tagged MEK1 expressed in baculovirus expression system after 1 hr by TR-FRET based LanthaScreen assay
Sequence of Dual specificity mitogen-activated protein kinase kinase 1 (Q02750 whole entry): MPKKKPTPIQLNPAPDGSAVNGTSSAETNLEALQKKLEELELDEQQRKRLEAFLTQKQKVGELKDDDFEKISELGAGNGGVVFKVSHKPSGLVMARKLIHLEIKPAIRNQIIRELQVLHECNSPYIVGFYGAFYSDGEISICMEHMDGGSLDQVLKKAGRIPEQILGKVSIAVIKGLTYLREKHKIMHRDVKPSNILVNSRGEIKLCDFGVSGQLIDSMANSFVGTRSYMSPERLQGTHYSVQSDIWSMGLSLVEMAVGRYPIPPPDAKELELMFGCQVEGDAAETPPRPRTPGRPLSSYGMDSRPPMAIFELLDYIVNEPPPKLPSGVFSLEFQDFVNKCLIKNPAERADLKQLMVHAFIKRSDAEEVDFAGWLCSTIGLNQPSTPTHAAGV

[3] = target: Mitogen-activated protein kinase 1 (Homo sapiens, UniProt P28482); assay: Inhibition of full length recombinant human GST-tagged ERK2 expressed in Escherichia coli using Ser/Thr 03 as substrate after 1 hr by Z'-Lyte assay
Sequence of Mitogen-activated protein kinase 1 (P28482 whole entry): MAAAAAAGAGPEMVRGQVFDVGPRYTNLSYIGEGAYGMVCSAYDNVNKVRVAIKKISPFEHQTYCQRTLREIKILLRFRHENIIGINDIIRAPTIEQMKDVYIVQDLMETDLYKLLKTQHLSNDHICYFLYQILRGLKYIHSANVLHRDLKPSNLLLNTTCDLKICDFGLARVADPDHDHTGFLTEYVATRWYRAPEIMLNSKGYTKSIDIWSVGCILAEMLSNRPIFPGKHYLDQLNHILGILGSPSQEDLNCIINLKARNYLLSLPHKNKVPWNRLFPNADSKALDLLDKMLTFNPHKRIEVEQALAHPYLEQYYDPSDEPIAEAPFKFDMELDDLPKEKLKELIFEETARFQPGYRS
How it was run: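 Z'-Lyte FRET activity assay run per the supplier's protocol, with ATP near the kinase's Km.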

[4] = target: T1, Mitogen-activated protein kinase kinase kinase 7 (Homo sapiens, UniProt O43318); assay: Inhibition of full length recombinant human GST-tagged TAK1 expressed in baculovirus expression system after 1 hr by TR-FRET based LanthaScreen assay
T1 sequence (O43318 whole entry): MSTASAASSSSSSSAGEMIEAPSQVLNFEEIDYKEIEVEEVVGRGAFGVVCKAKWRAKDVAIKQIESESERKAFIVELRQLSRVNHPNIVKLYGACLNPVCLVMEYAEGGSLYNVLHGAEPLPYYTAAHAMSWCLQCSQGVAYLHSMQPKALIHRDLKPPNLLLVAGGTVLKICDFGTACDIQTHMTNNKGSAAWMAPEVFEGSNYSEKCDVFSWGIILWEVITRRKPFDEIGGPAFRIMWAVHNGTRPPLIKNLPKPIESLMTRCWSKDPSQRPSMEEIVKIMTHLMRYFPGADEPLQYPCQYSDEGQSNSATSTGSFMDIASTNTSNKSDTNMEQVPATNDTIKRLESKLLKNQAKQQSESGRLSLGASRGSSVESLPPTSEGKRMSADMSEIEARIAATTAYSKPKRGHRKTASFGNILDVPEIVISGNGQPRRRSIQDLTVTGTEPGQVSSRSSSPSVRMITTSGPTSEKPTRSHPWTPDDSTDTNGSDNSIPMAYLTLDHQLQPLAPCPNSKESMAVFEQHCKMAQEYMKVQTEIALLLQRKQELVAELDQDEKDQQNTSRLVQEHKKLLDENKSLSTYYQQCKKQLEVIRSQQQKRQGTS

[5] = target: T2, Mitogen-activated protein kinase kinase kinase 7 (Homo sapiens) (UniProt O43318); conditions: 10 uM
T2 sequence (whole entry): T1 sequence (O43318 whole entry)

[6] = target: T2, Mitogen-activated protein kinase kinase kinase 7 (Homo sapiens)
[7] = target: T1, Mitogen-activated protein kinase kinase kinase 7; assay: Time-dependent inhibition of TAB1 fused TAK1 (unknown origin) using FAM-LRRKtide as substrate by mobility shift assay
[8] = target: Wee1-like protein kinase 2 (Homo sapiens) (UniProt P0C1S8); assay: Inhibition of human WEE2 (M204 to K492 residues) expressed in bacterial expression system at 1 uM by KINOMEScan assay
Sequence of Wee1-like protein kinase 2 (Homo sapiens) (P0C1S8 whole entry, looked up, the tested form may be a part): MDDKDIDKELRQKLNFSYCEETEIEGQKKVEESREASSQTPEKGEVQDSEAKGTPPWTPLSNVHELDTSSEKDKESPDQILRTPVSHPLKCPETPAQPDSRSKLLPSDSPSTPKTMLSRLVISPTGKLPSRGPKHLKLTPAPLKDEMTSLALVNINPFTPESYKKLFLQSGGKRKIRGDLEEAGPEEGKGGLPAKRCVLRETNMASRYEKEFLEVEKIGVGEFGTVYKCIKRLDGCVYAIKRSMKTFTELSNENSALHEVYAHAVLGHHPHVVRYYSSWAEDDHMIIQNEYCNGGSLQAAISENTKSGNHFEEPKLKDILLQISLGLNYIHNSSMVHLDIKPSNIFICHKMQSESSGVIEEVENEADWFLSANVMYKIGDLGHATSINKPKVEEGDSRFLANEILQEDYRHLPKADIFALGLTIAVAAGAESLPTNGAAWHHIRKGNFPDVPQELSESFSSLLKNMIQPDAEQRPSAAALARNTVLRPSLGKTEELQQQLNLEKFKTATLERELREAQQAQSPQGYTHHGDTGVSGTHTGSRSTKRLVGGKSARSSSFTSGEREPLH
How it was run: (§1)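 KINOMEscan in vitro ATP-site competition binding, screened across a 468-kinase and mutant panel at a single concentration of 1 μM. Read-out is a binding or inhibition score […].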

[9] = target: Wee1-like protein kinase (Homo sapiens) (UniProt P30291); assay: Inhibition of human WEE1 (M291 to K575 residues) expressed in bacterial expression system at 1 uM by KINOMEScan assay; how it was run: as §1
Sequence of Wee1-like protein kinase (Homo sapiens) (P30291 whole entry, looked up, the tested form may be a part): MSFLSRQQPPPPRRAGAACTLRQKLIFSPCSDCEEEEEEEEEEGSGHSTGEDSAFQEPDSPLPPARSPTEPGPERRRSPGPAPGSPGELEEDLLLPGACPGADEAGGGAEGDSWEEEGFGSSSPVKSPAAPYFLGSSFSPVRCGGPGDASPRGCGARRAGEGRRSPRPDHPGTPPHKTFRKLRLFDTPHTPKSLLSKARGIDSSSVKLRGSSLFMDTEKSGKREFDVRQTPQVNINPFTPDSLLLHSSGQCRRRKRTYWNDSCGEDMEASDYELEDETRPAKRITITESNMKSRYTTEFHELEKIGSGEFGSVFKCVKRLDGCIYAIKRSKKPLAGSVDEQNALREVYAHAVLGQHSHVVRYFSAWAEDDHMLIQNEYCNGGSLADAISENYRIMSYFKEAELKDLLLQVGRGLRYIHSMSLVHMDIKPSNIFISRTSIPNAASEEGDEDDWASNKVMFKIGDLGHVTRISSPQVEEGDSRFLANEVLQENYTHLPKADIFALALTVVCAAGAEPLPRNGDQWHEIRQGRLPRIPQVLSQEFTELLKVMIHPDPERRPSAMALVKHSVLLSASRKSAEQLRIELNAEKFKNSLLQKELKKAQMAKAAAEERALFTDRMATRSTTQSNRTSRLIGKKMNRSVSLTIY

[10] = target: Protein-tyrosine kinase 2-beta (Homo sapiens) (UniProt Q14289); assay: Inhibition of full length human PYK2 (M1 to E967 residues) expressed in bacterial expression system at 1 uM by KINOMEScan assay; how it was run: as §1
Sequence of Protein-tyrosine kinase 2-beta (Homo sapiens) (Q14289 whole entry, looked up, the tested form may be a part): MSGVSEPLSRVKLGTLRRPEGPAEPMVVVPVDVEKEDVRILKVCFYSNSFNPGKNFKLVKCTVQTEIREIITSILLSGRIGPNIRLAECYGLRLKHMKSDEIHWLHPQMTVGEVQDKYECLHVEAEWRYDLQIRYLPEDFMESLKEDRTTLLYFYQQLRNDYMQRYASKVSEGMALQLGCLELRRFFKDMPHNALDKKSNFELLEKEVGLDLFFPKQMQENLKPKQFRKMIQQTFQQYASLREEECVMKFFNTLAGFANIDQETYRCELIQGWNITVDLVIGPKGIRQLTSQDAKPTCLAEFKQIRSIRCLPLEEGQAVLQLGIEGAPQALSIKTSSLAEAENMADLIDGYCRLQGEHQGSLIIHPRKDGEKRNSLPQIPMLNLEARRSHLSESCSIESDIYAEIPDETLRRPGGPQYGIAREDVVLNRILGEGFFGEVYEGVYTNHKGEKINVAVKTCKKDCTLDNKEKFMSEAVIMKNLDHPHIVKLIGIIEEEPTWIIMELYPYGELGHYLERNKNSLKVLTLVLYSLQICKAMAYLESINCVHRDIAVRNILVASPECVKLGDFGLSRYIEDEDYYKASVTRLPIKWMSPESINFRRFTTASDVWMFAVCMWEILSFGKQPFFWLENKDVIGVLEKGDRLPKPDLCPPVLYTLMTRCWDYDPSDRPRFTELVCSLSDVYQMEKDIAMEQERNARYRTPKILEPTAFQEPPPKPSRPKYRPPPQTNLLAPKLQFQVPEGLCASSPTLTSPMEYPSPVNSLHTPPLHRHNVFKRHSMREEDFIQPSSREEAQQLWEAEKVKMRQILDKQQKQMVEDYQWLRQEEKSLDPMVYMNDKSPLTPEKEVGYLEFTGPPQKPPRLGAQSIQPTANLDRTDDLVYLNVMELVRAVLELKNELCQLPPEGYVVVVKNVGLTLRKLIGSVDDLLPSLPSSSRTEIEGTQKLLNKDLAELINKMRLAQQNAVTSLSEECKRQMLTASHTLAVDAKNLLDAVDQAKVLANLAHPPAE

[11] = target: T3, Mitogen-activated protein kinase kinase kinase 2 (Homo sapiens) (UniProt Q9Y2U5); assay: Inhibition of human MAP3K2 (S315 to H619 residues) expressed in mammalian expression system at 1 uM by KINOMEScan assay; how it was run: as §1
T3 sequence (whole entry): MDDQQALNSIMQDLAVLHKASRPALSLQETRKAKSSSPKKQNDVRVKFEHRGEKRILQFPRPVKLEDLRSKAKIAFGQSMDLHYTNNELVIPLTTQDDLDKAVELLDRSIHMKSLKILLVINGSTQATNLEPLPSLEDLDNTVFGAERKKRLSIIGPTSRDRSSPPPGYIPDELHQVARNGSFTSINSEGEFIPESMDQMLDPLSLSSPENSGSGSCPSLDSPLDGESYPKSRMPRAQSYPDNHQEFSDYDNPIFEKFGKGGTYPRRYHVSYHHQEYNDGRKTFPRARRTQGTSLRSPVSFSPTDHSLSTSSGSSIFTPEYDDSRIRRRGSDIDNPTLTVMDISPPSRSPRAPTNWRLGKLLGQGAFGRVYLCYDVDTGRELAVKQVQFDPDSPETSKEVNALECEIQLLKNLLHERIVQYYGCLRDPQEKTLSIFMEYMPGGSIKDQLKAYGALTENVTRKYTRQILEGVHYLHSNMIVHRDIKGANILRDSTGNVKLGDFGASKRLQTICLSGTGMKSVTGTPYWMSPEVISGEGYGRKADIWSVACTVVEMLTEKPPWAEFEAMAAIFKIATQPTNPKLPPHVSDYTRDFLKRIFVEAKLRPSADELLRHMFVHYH

[12] = target: T4, Mitogen-activated protein kinase kinase kinase 3 (Homo sapiens) (UniProt Q99759); assay: Inhibition of human MAP3K3 (E320 to Y626 residues) expressed in mammalian expression system at 1 uM by KINOMEScan assay; how it was run: as §1
T4 sequence (whole entry): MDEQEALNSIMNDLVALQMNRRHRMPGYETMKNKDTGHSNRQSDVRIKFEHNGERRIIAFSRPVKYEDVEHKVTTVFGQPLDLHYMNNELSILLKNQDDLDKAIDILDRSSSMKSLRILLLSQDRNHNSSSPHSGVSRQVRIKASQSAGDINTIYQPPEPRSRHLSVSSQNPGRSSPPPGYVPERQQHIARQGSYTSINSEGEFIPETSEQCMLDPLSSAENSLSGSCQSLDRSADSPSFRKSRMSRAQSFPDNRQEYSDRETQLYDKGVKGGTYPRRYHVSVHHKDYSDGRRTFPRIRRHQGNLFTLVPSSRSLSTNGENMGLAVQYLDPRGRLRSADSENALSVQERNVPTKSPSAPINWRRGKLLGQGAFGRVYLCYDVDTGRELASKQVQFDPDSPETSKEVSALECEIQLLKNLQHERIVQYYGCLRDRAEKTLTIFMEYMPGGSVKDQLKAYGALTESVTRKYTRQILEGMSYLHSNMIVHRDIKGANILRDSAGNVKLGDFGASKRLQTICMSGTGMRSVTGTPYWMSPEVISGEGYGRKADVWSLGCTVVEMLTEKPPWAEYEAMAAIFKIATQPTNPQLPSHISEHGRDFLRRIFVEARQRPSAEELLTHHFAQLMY

[13] = target: T2, Mitogen-activated protein kinase kinase kinase 7 (Homo sapiens); assay: Binding affinity to full length recombinant human GST-tagged TAK1 expressed in baculovirus expression system assessed as labeling of Cys-174 residue after 1 hr by mass spectrometric analysis

t1/2 [1] | IC50 [2] | IC50 [3] | SMILES | further results
8.1 min | 9.8 nM | 3140 nM | C=CC(=O)Nc1ccccc1Oc1nc(Nc2cnn(C)c2)ncc1Cl | –
4.2 min | 26 nM | 242 nM | C=CC(=O)Nc1ccccc1Oc1nc(Nc2cnn(C(F)F)c2)ncc1Cl | –
– | – | – | C=CC(=O)Nc1ccc(Oc2nc(Nc3ccc(N4CCN(C)CC4)cc3)nc3[nH]ccc23)cc1 | IC50 [4]: 34 nM
4 min | 8.2 nM | 4620 nM | C=CC(=O)Nc1ccccc1Oc1nc(Nc2cnn(C3CCOCC3)c2)ncc1Cl | –
– | 2480 nM | – | C=CC(=O)Nc1ccccc1Sc1nc(Nc2ccc(N3CCN(C)CC3)cc2)ncc1Cl | –
12.8 min | 763 nM | 5600 nM | C=CC(=O)Nc1ccccc1Oc1nc(Nc2ccc(N3CCN(C)CC3)cc2)ncc1C1CC1 | –
– | 4470 nM | – | C=CC(=O)Nc1ccccc1Oc1ccnc(Nc2ccc(N3CCN(C)CC3)cc2)n1 | –
– | 4810 nM | – | C=CC(=O)Nc1cc(NC(C)=O)ccc1Oc1nc(Nc2ccc(N3CCN(C)CC3)cc2)ncc1Cl | IC50 [4]: 1640 nM
10.8 min | 142 nM | 1090 nM | C=CC(=O)Nc1ccccc1Nc1nc(Nc2ccc(N3CCN(C)CC3)cc2)ncc1Cl | Kinact [6]: 1.1 ×10⁻³ /s; IC50 [7]: 125 nM; Ki [7]: 160 nM
– | – | – | CCC(=O)Nc1ccccc1Nc1nc(Nc2ccc(N3CCN(C)CC3)cc2)ncc1Cl | inhibition [8]: Active; inhibition [9]: Active; inhibition [10]: Active; inhibition [11]: Active; inhibition [12]: Active
– | – | – | C=CC(=O)Oc1ccccc1Nc1nc(Nc2ccc(N3CCN(C)CC3)cc2OC)ncc1Cl | IC50 [4]: 342 nM
5.7 min | 16 nM | 277 nM | C=CC(=O)Oc1ccccc1Nc1nc(Nc2ccc(N3CCN(C)CC3)cc2)ncc1Cl | –
15.3 min | 1300 nM | 1670 nM | C=CC(=O)Nc1ccccc1Oc1nc(Nc2ccc(N3CCN(C)CC3)cc2)ncc1OC | –
– | > 10000 nM | – | C=CC(=O)Nc1ccccc1Oc1nc(Nc2ccc(N3CCN(C)CC3)cc2)nc(N)c1Cl | –
< 1 min | 9.5 nM | 225 nM | C=CC(=O)Oc1ccccc1Nc1nc(Nc2cccc(N3CCN(C(C)=O)CC3)c2)ncc1Cl | –
6.9 min | 8.5 nM | 90.3 nM | C=CC(=O)Nc1ccccc1Oc1nc(Nc2cnn(CCOC)c2)ncc1Cl | IC50 [7]: 7.6 nM
8.8 min | 1630 nM | 9230 nM | C=CC(=O)Nc1ccccc1Oc1nc(Nc2ccc(N3CCN(C)CC3)cc2)ncc1C | –
10.5 min | 6810 nM | > 10000 nM | C=CC(=O)Nc1ccccc1-n1ccc2cnc(Nc3ccc(N4CCN(C)CC4)cc3)nc21 | –
– | > 10000 nM | – | CCC(=O)Nc1ccccc1Oc1nc(Nc2ccc(N3CCN(C)CC3)cc2)ncc1Cl | IC50 [4]: > 10000 nM
6.1 min | 78 nM | 7000 nM | C=CC(=O)Nc1ccccc1Oc1nc(Nc2ccc(N3CCN(C)CC3)cc2)ncc1Cl | Activity [13]: Active; IC50 [7]: 360 nM
3.8 min | 8.9 nM | 361 nM | C=CC(=O)Oc1ccccc1Nc1nc(Nc2ccc(N3CCOCC3)cc2)ncc1Cl | –
3 min | 2500 nM | > 10000 nM | CN1CCN(c2ccc(Nc3ncc(Cl)c(Oc4ccccc4NC(=O)CCl)n3)cc2)CC1 | IC50 [4]: 25 nM
23 min | 11 nM | 736 nM | C=CC(=O)Oc1ccccc1Nc1nc(Nc2cccc(N3CCOCC3)c2)ncc1Cl | –

SMILES | t1/2 [1] | IC50 [2] | IC50 [3] | further results
COc1cc(O)c2c(c1)/C=C/C[C@H](O)[C@H](O)C(=O)/C=C\C[C@H](C)OC2=O | – | 2.9 nM | 738 nM | inhibition [5]: Active
